Source: PubChem
PREPL inhibitor – human PREPL enzyme inhibition; recombinant PREPL, fluorescence polarization activity-based probe; inhibition, % at 5.96 µM; actives 0.68% (n = 320,000); AID 2751;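 also: 0% = enzyme with DMSO and 100% = wells lacking enzyme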
UBC13 inh – human UBC13 polyubiquitination inhibition; P61088; UBC13 polyubiquitin chain formation, TR-FRET; inhibition, % at 20 µM; actives 0.47% (n = 330,000); AID 485273; in the data active = inhibition above about 45%, passing the limit was not always enough
Apaf1 inhib – human Apaf-1 inhibition; actives 0.71% (n = 330,000); reconstituted apoptosome caspase-3 activity, DEVD-Rh110 fluorescence; O14727; inhibition, % at 20 µM; active = inhibition of at least 40% at 20 µM;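 also: plate controls were DMSO wells for no effect and DEVD-CHO caspase inhibitor wells for full effect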
Target sequence (O14727 whole entry, looked up): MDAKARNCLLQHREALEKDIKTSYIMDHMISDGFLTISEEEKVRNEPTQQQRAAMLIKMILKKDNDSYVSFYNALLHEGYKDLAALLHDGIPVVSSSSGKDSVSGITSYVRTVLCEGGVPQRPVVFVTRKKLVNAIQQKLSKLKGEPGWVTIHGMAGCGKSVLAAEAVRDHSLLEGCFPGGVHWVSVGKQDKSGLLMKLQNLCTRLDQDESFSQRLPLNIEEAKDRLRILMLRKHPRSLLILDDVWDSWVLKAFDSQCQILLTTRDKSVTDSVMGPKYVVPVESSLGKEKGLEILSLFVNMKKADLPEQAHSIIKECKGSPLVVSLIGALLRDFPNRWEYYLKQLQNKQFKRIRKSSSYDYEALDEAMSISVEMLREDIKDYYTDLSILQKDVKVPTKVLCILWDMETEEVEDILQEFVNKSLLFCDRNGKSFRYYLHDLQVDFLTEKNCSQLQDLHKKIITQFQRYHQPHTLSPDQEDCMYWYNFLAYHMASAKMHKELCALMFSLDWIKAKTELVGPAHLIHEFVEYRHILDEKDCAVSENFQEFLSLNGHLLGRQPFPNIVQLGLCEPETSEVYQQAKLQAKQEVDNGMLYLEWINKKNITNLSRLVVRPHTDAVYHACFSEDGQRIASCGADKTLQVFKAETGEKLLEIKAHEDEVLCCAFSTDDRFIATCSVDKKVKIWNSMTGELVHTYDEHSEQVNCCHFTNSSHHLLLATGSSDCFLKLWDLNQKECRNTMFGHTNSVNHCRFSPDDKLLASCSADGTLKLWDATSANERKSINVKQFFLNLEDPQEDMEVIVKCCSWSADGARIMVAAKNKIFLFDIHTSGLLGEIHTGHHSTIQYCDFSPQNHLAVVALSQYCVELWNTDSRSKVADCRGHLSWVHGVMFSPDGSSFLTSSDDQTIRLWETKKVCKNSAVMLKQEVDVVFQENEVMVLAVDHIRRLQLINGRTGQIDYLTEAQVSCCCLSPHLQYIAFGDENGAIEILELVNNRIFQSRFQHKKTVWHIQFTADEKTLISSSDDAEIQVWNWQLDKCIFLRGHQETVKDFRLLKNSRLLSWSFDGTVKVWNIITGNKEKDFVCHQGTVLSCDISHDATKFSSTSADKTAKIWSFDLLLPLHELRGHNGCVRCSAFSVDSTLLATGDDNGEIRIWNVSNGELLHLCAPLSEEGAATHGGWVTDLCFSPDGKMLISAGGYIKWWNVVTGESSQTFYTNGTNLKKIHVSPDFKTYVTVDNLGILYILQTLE
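System – cell-free apoptosome with Apaf-1, procaspase-3 and caspase-9 · Buffer or medium – pH 7.5 Hepes buffer with CHAPS, BSA, DTT · Also added – cytochrome c with DEVD-Rh110 · Times – 30 min compound preincubation, 50 min activation, room temperature · Technique – Rh110 fluorescence intensity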
ZTA counter – blocks Epstein-Barr virus ZTA, an EBNA-1 counter-screen; P03206; ZTA-DNA binding, fluorescence polarization; inhibition, % at 11 µM; actives 0.15% (n = 320,000); in the data active = inhibition above about 33%
EBNA-1 inhibitor – blocks EBNA-1 binding to DNA | actives 0.34% (n = 300,000) | inhibition, % at 14.8 µM | EBNA-1 DNA binding, fluorescence polarization; in the data active = inhibition above about 28%
PREPL confirm – confirmation of human PREPL enzyme inhibitors; shares compounds with PREPL inhibitor; recombinant PREPL, fluorescence polarization activity probe; inhibition, % at 5.96 µM; actives 67% (n = 2,000); AID 2803;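 also: 0% = protein with DMSO and 100% = wells lacking protein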
The depositor's hits bear a star; ? = inconclusive; · = no result given. In the library only some 1.7% were active in any assay of this set; here they are far more common. Rule as the data show it, unless noted: active = inhibition above about 43%; inactive = the rest.

SMILES	PREPL inhibitor	UBC13 inh	Apaf1 inhib	ZTA counter	EBNA-1 inhibitor	PREPL confirm
O=C(Nc1ccc(Cl)cc1)c1nc[nH]c1C(=O)NCCCCNC(=O)c1[nH]cnc1C(=O)Nc1ccc(Cl)cc1	-12	-11	7	·	·	·
COC(=O)CCC(=O)OC1(C)C(=O)C=C2C=C(C3CC3)N(Cc3ccc(OC)cc3)C=C2C1=O (stereo not given)	59*	-43	35	1	6	43
CC(C)c1ccc2[nH]c(O)c(N=NC(=S)NCCc3ccccc3)c2c1	5	-6	12	10	9	·
CC(C)Nc1ccc(Nc2ccnc3cc4ccccc4cc23)cc1	60*	-93	16	-16	-1	62*
Cc1ccc(S(=O)(=O)Nc2ccccc2C(=O)Nc2sccc2C(=O)NN(C)C)cc1	-2	4	1	14	10	·
COc1ccc2c(c1)CC1c3c(cc4c(c3-2)OCO4)CC[N+]1(C)[O-] (stereo not given)	55*	-42	17	0	10	20
COC(=O)c1ccc2nc(C)cc(Nc3ccc(N(C)C)cc3)c2c1	50*	-19	13	6	7	42
COCCn1c(CN(C)Cc2ccccc2)nc2c1c(=O)n(C)c(=O)n2C	53*	1	-2	-13	2	37
Nc1c(S(=O)(=O)O)cc(NC(=O)c2ccccc2)c2c1C(=O)c1ccccc1C2=O	65*	-42	25	16	19	55*
O=C(O)c1ccccc1Nc1cc(Cl)c2nonc2c1[N+](=O)[O-]	2	-36	-2	-2	2	·
COc1ccc2c(c1)-c1nc(NC(=O)c3cccs3)sc1CC2	6	9	7	4	-7	·
CCOc1cc(C(=O)NC(C)C2CC3CCC2C3)cc(OCC)c1OCC (stereo not given)	15	-6	2	-19	-1	·
O=C(CSc1nnc(Nc2ccccc2F)s1)NCC1CCCO1 (stereo not given)	9	13	-6	·	·	·
COc1ccc(/C=N/Nc2cc(C)nc3ccccc23)cc1	42	17	38	1	11	·
Cc1ccc(NS(=O)(=O)c2ccc(Cl)c(C(=O)O)c2)cc1S(=O)(=O)N1CCOCC1	-1	-5	1	-9	6	·
CCOc1cc(N2CCOCC2)c(OCC)cc1NC(=O)CN1C(=O)NC(Cc2ccccc2)C1=O (stereo not given)	54*	-2	-1	-11	-2	56*
CC#CCN(Cc1ccco1)C(=O)c1ccc(OC2CCN(Cc3ccccn3)CC2)cc1	49*	-19	8	-6	-8	13
Brc1cccc(OCCSc2ncccn2)c1	-16	-2	10	-6	-12	·
COC(=O)CCC(=O)OC1(C)C(=O)C=C2C=C(C3CC3)N(CCc3c[nH]c4ccccc34)C=C2C1=O (stereo not given)	63*	-31	28	-10	7	52*
COC(=O)CCC(=O)OC1(C)C(=O)C2=CN(Cc3ccccc3)C(c3ccc(OC)cc3)=CC2=C(Br)C1=O (stereo not given)	46*	-85	31	6	-11	42
COc1ccc(C(=O)Cn2nc(CNc3ccc(Br)cc3)[n+]3c2CCCCC3)cc1	29	12	7	-17	-3	·
C[n+]1ccccc1/C=C/c1cc(Br)ccc1O	44*	-21	18	1	-1	30
O=C(C1=C[C@@H](c2ccc(Br)cc2)C[C@@H](OCCCCO)O1)N1CCN(Cc2ccc3c(c2)OCO3)CC1	67*	23	30	5	-1	59*
Cn1c(NC(=O)C[n+]2cc(-c3ccc(Cl)cc3)n3c2CCC3)cc(=O)n(C)c1=O	43*	6	6	-7	2	46*
Cc1c(O)ccc(/C=N/Nc2nc(-c3cccnc3)nc3ccccc23)c1O	72*	-26	-1	8	1	72*
SMILES	PREPL inhibitor	UBC13 inh	Apaf1 inhib	ZTA counter	EBNA-1 inhibitor	PREPL confirm
C#CCOCCOCCOCCNc1nc(N2CCN(C(=O)[C@H](Cc3ccc(O)cc3)n3cc([C@@H](N)C(C)CC)nn3)CC2)nc(N2CCN(C(=O)[C@H](CCCCN)n3cc([C@@H](N)CO)nn3)CC2)n1 (stereo not given in full)	14	32	-16	-11	6	·
C#CCOCCOCCOCCNc1nc(N2CCN(C(=O)Cn3cc(CCCN=C(N)N)nn3)CC2)nc(N2CCN(C(=O)[C@H]([C@@H](C)CC)n3cc(CCCCN)nn3)CC2)n1	12	23	8	-10	0	·
COc1cc(-c2nnc3sc(Cc4ccc(Cl)cc4)nn23)cc(OC)c1OC	54*	23	-6	5	-2	52*
COc1ccc(OC)c(Nc2nc(NCCCN(C)C)nc(N)c2[N+](=O)[O-])c1	47*	?	4	-13	-9	38
COC(=O)CC1=C(C)C(=O)CC2C(C)(C)CCCC12C (stereo not given)	4	-4	11	-8	1	·
CC1=NCC(C)c2c1[nH]c1ccccc21 (stereo not given)	45*	5	8	-4	8	8
CN(C(=O)CSc1nnc(-c2ccc(F)cc2)n1C)C1CCS(=O)(=O)C1 (stereo not given)	22	0	2	·	·	·
C=CCOc1c(CCC)cc(CCC)cc1C(N)=O	6	8	9	-19	-12	·
CC(=O)Nc1ccc(C(=O)Cn2c3[n+](c4c(F)c(F)ccc42)CCCCC3)cc1	47*	7	-2	16	0	56*
COc1cc2nc(Nc3ccc(C)c(C)c3)nc(N)c2cc1OC	52*	34	9	-4	7	51*
COc1ccc(-c2cn(Cc3ccc(C(N)=O)cc3)c(CCN)n2)cc1	46*	0	6	17	5	41
O=C(COC(=O)COc1ccc2ccccc2c1)NC1CCCc2ccccc21 (stereo not given)	-5	2	7	6	-5	·
O=C(C[C@H]1C/C=C\CC[C@H](Cc2ccc(F)cc2)C(=O)OC[C@H]2CCCN2C1=O)N[C@H](CO)Cc1ccccc1	34	-10	13	·	·	·
COc1ccc(NC(=O)c2cccnc2)cc1	2	-7	-10	7	2	·
O=C(COc1ccccc1Cl)Nc1ccc(N2CCN(C(=O)c3ccccc3)CC2)cc1	64*	2	15	12	4	62*
COc1cc(NC(=O)CSc2nnc(-c3cc(C)on3)o2)cc(OC)c1	14	1	-1	-19	-12	·
C#CCOCCOCCOCCNc1nc(N2CCN(C(=O)[C@H](CCC(=O)O)n3cc(C(N)Cc4ccc(O)cc4)nn3)CC2)nc(N2CCN(C(=O)[C@H](Cc3ccc(O)cc3)n3cc(C(N)[C@H](C)CC)nn3)CC2)n1 (stereo not given in full)	·	-3	6	·	·	·
CCOc1ccc(OCC)c(NS(=O)(=O)c2ccc3c(c2)CCN3C(=O)C2CCC2)c1	9	-2	13	-25	1	·
CCCCC(CC)Cn1c(N)c(C#N)c2nc3ccccc3nc21 (stereo not given)	9	1	34	16	6	·
